Source: ChEMBL document CHEMBL1142436, “Design and synthesis of 4-substituted indolo[3,2-e][1,2,3]triazolo[1,5-a]pyrimidine derivatives with antitumor activity” (2008)

Columns and labels:
Format in all cases: functional
HL-60 = assay: Growth inhibition of human HL60 cells after 48 hrs; conditions: HL-60, 48 h; for TGI: read-out: pTGI (converted)
Method in brief: (§1)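 NCI ~60-line screen. Cells were grown in RPMI 1640 with 5% FBS and 2 mM L-glutamine and plated at 5000–40000 cells/well. After a 24 h preincubation, five drug concentrations from DMSO stocks were added for 48 h at 37 °C. Cells were TCA-fixed, stained with SRB and read at 515 nm. GI50 was taken from time-zero and control absorbances and reported as pGI50.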

OVCAR-3 = assay: Growth inhibition of human OVCAR-3 cells after 48 hrs; conditions: OVCAR-3, 48 h; for TGI: read-out: pTGI (converted); method in brief: as §1
SW-620 = assay: Growth inhibition of human SW620 cells after 48 hrs; conditions: SW-620, 48 h; for TGI: read-out: pTGI (converted)
Method in brief: (§2)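 NCI 60-line screen: cells in RPMI 1640 with 5% FBS and 2 mM L-glutamine, plated at 5000–40000 cells/well, grown 24 h (37 °C, 5% CO₂), then exposed to five 10-fold or ½-log dilutions (DMSO stock) for 48 h. Fixed with TCA (final 10% for adherent cells, 16% for suspension cells), then SRB stained with absorbance at 515 nm. GI50 from percentage growth relative to time-zero and control wells.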

Malme-3M = assay: Growth inhibition of human MALME3M cells after 48 hrs; conditions: for TGI: read-out: pTGI (converted); method in brief: as §1
HCC 2998 = assay: Growth inhibition of human HCC2998 cells after 48 hrs; conditions: HCC 2998, 48 h; for TGI: read-out: pTGI (converted); method in brief: as §1
DU-145 = assay: Growth inhibition of human DU145 cells after 48 hrs; conditions: DU-145, 48 h; for TGI: read-out: pTGI (converted); method in brief: as §1
SNB-75 = assay: Growth inhibition of human SNB75 cells after 48 hrs; conditions: SNB-75, 48 h; method in brief: as §2
CAKI-1 = assay: Growth inhibition of human CAKI1 cells after 48 hrs; conditions: CAKI-1, 48 h; for TGI: read-out: pTGI (converted); method in brief: as §1
LOX IMVI = assay: Growth inhibition of human LOXIMVI cells after 48 hrs; conditions: for TGI: read-out: pTGI (converted); method in brief: as §1
K562 = assay: Growth inhibition of human K562 cells after 48 hrs; conditions: K562, 48 h; for TGI: read-out: pTGI (converted); method in brief: as §1
SK-OV-3 = assay: Growth inhibition of human SKOV3 cells after 48 hrs; conditions: SK-OV-3, 48 h; for TGI: read-out: pTGI (converted); method in brief: as §2
MCF7 = assay: Growth inhibition of human MCF7 cells after 48 hrs; conditions: MCF7, 48 h; for TGI: read-out: pTGI (converted); method in brief: as §1
M14 = assay: Growth inhibition of human M14 cells after 48 hrs; conditions: M14, 48 h; for TGI: read-out: pTGI (converted); method in brief: as §1
T47D = assay: Growth inhibition of human T47D cells after 48 hrs; conditions: for TGI: read-out: pTGI (converted); method in brief: as §2
OVCAR-5 = assay: Growth inhibition of human OVCAR5 cells after 48 hrs; conditions: OVCAR-5, 48 h; for TGI: read-out: pTGI (converted); method in brief: as §1
HCT-15 = assay: Growth inhibition of human HCT15 cells after 48 hrs; conditions: HCT-15, 48 h; for TGI: read-out: pTGI; method in brief: as §1
A498 = assay: Growth inhibition of human A498 cells after 48 hrs; conditions: A498, 48 h; for TGI: read-out: pTGI (converted); method in brief: as §1
U-251 = assay: Growth inhibition of human U251 cells after 48 hrs; conditions: U-251, 48 h; for TGI: read-out: pTGI (converted); method in brief: as §2
NCI-H522 = assay: Growth inhibition of human NCI-H522 cells after 48 hrs; conditions: NCI-H522, 48 h; for TGI: read-out: pTGI (converted); method in brief: as §1
IGROV-1 = assay: Growth inhibition of human IGROV1 cells after 48 hrs; conditions: IGROV-1, 48 h; method in brief: as §1
OVCAR-4 = assay: Growth inhibition of human OVCAR4 cells after 48 hrs; conditions: OVCAR-4, 48 h; for TGI: read-out: pTGI (converted); method in brief: as §1
NCI-H23 = assay: Growth inhibition of human NCI-H23 cells after 48 hrs; conditions: Homo sapiens, NCI-H23, 48 h; for CC50: read-out: Log LC50 (the source's name) (converted); for TGI: read-out: pTGI (converted); method in brief: as §1
MDA-MB-231 = assay: Growth inhibition of human MDA-MB-231 cells after 48 hrs; conditions: MDA-MB-231, 48 h; for TGI: read-out: pTGI (converted); method in brief: as §1
[1] = read-out: Log LC50 (the source's name) (converted)

## CCCCN(CCCC)CCCn1c(=O)c2c3ccccc3n(C)c2n2nnc(-c3ccccc3)c12
HL-60
  GI50: 2.57 µM
  TGI: 41.7 µM
OVCAR-3
  GI50: 49 µM
  TGI: > 100 µM
SW-620
  GI50: 26.3 µM
  TGI: > 100 µM
Malme-3M
  GI50: 28.2 µM
  TGI: 89.1 µM
HCC 2998
  GI50: 20.4 µM
  TGI: > 100 µM
DU-145
  GI50: 47.9 µM
  TGI: > 100 µM
SNB-75
  GI50: 15.1 µM
SNB-75; read-out: pTGI (converted)
  TGI: 56.2 µM
CAKI-1
  GI50: 50.1 µM
  TGI: > 100 µM
LOX IMVI
  GI50: 28.2 µM
  TGI: > 100 µM
K562
  GI50: 13.8 µM
  TGI: > 100 µM
SK-OV-3
  GI50: 30.2 µM
  TGI: 30.2 µM
MCF7
  GI50: 37.2 µM
  TGI: > 100 µM
M14
  GI50: 21.4 µM
  TGI: > 100 µM
T47D
  GI50: 55 µM
  TGI: > 100 µM
OVCAR-5
  GI50: 22.4 µM
  TGI: > 100 µM
HCT-15
  GI50: 20.9 µM
  TGI: > 100 µM
A498
  GI50: 42.7 µM
  TGI: > 100 µM
U-251
  GI50: 33.1 µM
  TGI: > 100 µM
NCI-H522
  TGI: 10.7 µM
IGROV-1
  LC50: > 50.1 µM
OVCAR-4
  GI50: 17.4 µM
  TGI: 83.2 µM
NCI-H23
  CC50: 12.9 µM
  TGI: 63.1 µM
MDA-MB-231
  GI50: 36.3 µM
  TGI: > 100 µM

## CCOC(=O)CNC(=O)CCCn1c(=O)c2c3ccccc3n(C)c2n2nnc(-c3ccccc3)c12
HL-60
  GI50: 20.4 µM
  LC50: > 50.1 µM
  TGI: > 50.1 µM
OVCAR-3
  GI50: 12.6 µM
  LC50: > 50.1 µM
  TGI: 49 µM
SW-620
  GI50: > 50.1 µM
  LC50 (lethal concentration, 50% cell kill): > 50.1 µM
  TGI: > 50.1 µM
Malme-3M
  GI50: > 50.1 µM
  LC50: > 50.1 µM
  TGI: > 50.1 µM
HCC 2998
  GI50: > 50.1 µM
  LC50: > 50.1 µM
  TGI: > 50.1 µM
DU-145
  GI50: 32.4 µM
  LC50: > 50.1 µM
  TGI: > 50.1 µM
SNB-75
  GI50: 1.12 µM
  LC50: 17 µM
CAKI-1
  GI50: 8.32 µM
  LC50 (concentration killing 50% of cells): 47.9 µM
  TGI: 20 µM
LOX IMVI
  GI50: 25.1 µM
  LC50 (lethal concentration, 50% cell kill): > 50.1 µM
  TGI: > 50.1 µM
K562
  GI50: 4.68 µM
  LC50: > 50.1 µM
  TGI: > 50.1 µM
SK-OV-3
  GI50: 6.76 µM
  LC50: > 50.1 µM
  TGI: 43.7 µM
MCF7
  GI50: 31.6 µM
  LC50: > 50.1 µM
  TGI: > 50.1 µM
M14
  GI50: 18.6 µM
  LC50: > 50.1 µM
  TGI: > 50.1 µM
T47D
  GI50: 43.7 µM
  TGI: > 50.1 µM
T47D; [1]
  CC50: > 50.1 µM
OVCAR-5
  GI50: 27.5 µM
  LC50 (concentration killing 50% of cells): > 50.1 µM
  TGI: > 50.1 µM
HCT-15
  GI50: > 50.1 µM
  LC50: > 50.1 µM
  TGI: > 50.1 µM
A498
  GI50: 7.59 µM
  TGI: 24.5 µM
A498; [1]
  CC50: > 50.1 µM
U-251
  GI50: 4.17 µM
  LC50: 46.8 µM
  TGI: 14.5 µM
NCI-H522
  GI50: 6.46 µM
  LC50: > 50.1 µM
  TGI: 20 µM
IGROV-1
  GI50: 8.91 µM
  LC50: > 50.1 µM
IGROV-1; read-out: pTGI (converted)
  TGI: 30.2 µM
OVCAR-4
  GI50: > 50.1 µM
  LC50: > 50.1 µM
  TGI: > 50.1 µM
NCI-H23
  GI50: 11.7 µM
  CC50: > 50.1 µM
  TGI: > 50.1 µM
MDA-MB-231
  GI50: 14.8 µM
  LC50 (concentration killing 50% of cells): > 50.1 µM
  TGI: 30.9 µM
